According to ChEMBL document CHEMBL3808372, “Identification of quinones as novel PIM1 kinase inhibitors” (Bioorg Med Chem Lett, 2016):

Key:
[1] = molecular target: Cyclin-dependent kinase 11B (Homo sapiens) (UniProt P21127); test: Inhibition of human CDK11 (1 to 360 amino acid residues) assessed as enzyme activity at 10 uM by KINOMEScan assay expressed in bacterial system assessed as enzyme activity at 10 uM by KINOMEScan assay; design: scale not given: the % may be the effect or the level left
Summary of the method: (§1)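 Commercial KINOMEscan binding panel of 100 kinases, test compound at 10 μM. Results are primary-screen binding interactions expressed as % Ctrl = (test compound signal − positive control signal)/(negative control signal − positive control signal) × 100. Lower % Ctrl means stronger binding.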

[2] = molecular target: Serine/threonine-protein kinase pim-2 (Homo sapiens) (UniProt Q9P1W9); test: Inhibition of human PIM2 (1 to 291 amino acid residues) expressed in bacterial system assessed as enzyme activity at 10 uM by KINOMEScan assay; design: scale not given: the % may be the effect or the level left
Summary of the method: (§2)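 Single-concentration competition binding screen (KINOMEscan) across a 100-kinase panel at 10 μM. Primary binding read-out is reported as % of control: (test signal − positive-control signal)/(negative-control signal − positive-control signal) × 100. Lower values indicate stronger binding.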

[3] = test system: Serine/threonine-protein kinase B-raf (Homo sapiens), P15056 [V600E]; test: Inhibition of human BRAF V600E mutant (429 to 741 amino acid residues) assessed as enzyme activity at 10 uM by KINOMEScan assay; design: scale not given: the % may be the effect or the level left
Summary of the method: (§3)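 Competition binding screen on a 100-kinase KINOMEscan panel, compound tested at a single 10 μM concentration. Primary binding read-out expressed as % Ctrl = (test compound signal − positive control signal)/(negative control signal − positive control signal) × 100, with lower values meaning stronger binding.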

[4] = molecular target: Hepatocyte growth factor receptor (Homo sapiens) (UniProt P08581); test: Inhibition of human MET (1010 to 1367 amino acid residues) expressed in bacterial system assessed as enzyme activity at 10 uM by KINOMEScan assay; design: scale not given: the % may be the effect or the level left; summary of the method: as §1
[5] = molecular target: Bone morphogenetic protein receptor type-2 (Homo sapiens) (UniProt Q13873); test: Inhibition of human BMPR2 (179 to 526 amino acid residues) assessed as enzyme activity at 10 uM by KINOMEScan assay; design: scale not given: the % may be the effect or the level left; summary of the method: as §3
[6] = molecular target: Rho-associated protein kinase 2 (Homo sapiens) (UniProt O75116); test: Inhibition of human ROCK2 (1 to 431 amino acid residues) assessed as enzyme activity at 10 uM by KINOMEScan assay; design: scale not given: the % may be the effect or the level left; summary of the method: as §2
[7] = molecular target: Serine/threonine-protein kinase pim-2 (Homo sapiens) (UniProt Q9P1W9); test: Inhibition of PIM2 (unknown origin)
[8] = molecular target: Serine/threonine-protein kinase 32C (Homo sapiens) (UniProt Q86UX6); test: Inhibition of human YANK3 (68 to 486 amino acid residues) expressed in bacterial system assessed as enzyme activity at 10 uM by KINOMEScan assay; design: scale not given: the % may be the effect or the level left; summary of the method: as §2
[9] = molecular target: Dual specificity mitogen-activated protein kinase kinase 1 (Homo sapiens) (UniProt Q02750); test: Inhibition of full length human MEK1 assessed as enzyme activity at 10 uM by KINOMEScan assay; design: scale not given: the % may be the effect or the level left; summary of the method: as §3
[10] = test system: Mast/stem cell growth factor receptor Kit (Homo sapiens), P10721 [D816V]; test: Inhibition of human KIT D816V mutant (571 to 952 amino acid residues) expressed in bacterial system assessed as enzyme activity at 10 uM by KINOMEScan assay; design: scale not given: the % may be the effect or the level left; summary of the method: as §1
[11] = molecular target: Serine/threonine-protein kinase PLK3 (Homo sapiens) (UniProt Q9H4B4); test: Inhibition of human PLK3 (42 to 334 amino acid residues) assessed as enzyme activity at 10 uM by KINOMEScan assay; design: scale not given: the % may be the effect or the level left; summary of the method: as §2
[12] = molecular target: Platelet-derived growth factor receptor alpha (Homo sapiens) (UniProt P16234); test: Inhibition of human PDGFRA (575 to 1002 amino acid residues) assessed as enzyme activity at 10 uM by KINOMEScan assay; design: scale not given: the % may be the effect or the level left; summary of the method: as §1
[13] = molecular target: Cyclin-dependent kinase 7 (Homo sapiens) (UniProt P50613); test: Inhibition of full length human CDK7 assessed as enzyme activity at 10 uM by KINOMEScan assay; design: scale not given: the % may be the effect or the level left; summary of the method: as §3
[14] = molecular target: Proto-oncogene tyrosine-protein kinase Src (Homo sapiens) (UniProt P12931); test: Inhibition of SRC (unknown origin)
[15] = molecular target: RAF proto-oncogene serine/threonine-protein kinase (Homo sapiens) (UniProt P04049); test: Inhibition of human RAF1 (330 to 640 amino acid residues) expressed in bacterial system assessed as enzyme activity at 10 uM by KINOMEScan assay; design: scale not given: the % may be the effect or the level left; summary of the method: as §1
[16] = molecular target: Phosphatidylinositol 4,5-bisphosphate 3-kinase catalytic subunit alpha isoform (Homo sapiens) (UniProt P42336); test: Inhibition of human PIK3CA (108 to 1068 amino acid residues) assessed as enzyme activity at 10 uM by KINOMEScan assay; design: scale not given: the % may be the effect or the level left; summary of the method: as §2
[17] = molecular target: Macrophage colony-stimulating factor 1 receptor (Homo sapiens) (UniProt P07333); test: Inhibition of human CSF1R (564 to 939 amino acid residues) assessed as enzyme activity at 10 uM by KINOMEScan assay expressed in bacterial system assessed as enzyme activity at 10 uM by KINOMEScan assay; design: scale not given: the % may be the effect or the level left; summary of the method: as §3
[18] = molecular target: Death-associated protein kinase 1 (Homo sapiens) (UniProt P53355); test: Share of MOE computational kinase hits for DAPK
[19] = molecular target: Serine/threonine-protein kinase PAK 2 (Homo sapiens) (UniProt Q13177); test: Inhibition of human PAK2 (151 to 525 amino acid residues) expressed in bacterial system assessed as enzyme activity at 10 uM by KINOMEScan assay; design: scale not given: the % may be the effect or the level left; summary of the method: as §3
[20] = molecular target: Serine/threonine-protein kinase PLK1 (Homo sapiens) (UniProt P53350); test: Inhibition of human PLK1 (33 to 325 amino acid residues) assessed as enzyme activity at 10 uM by KINOMEScan assay; design: scale not given: the % may be the effect or the level left; summary of the method: as §2
[21] = molecular target: Mast/stem cell growth factor receptor Kit (Homo sapiens) (UniProt P10721); test: Inhibition of human KIT (571 to 952 amino acid residues) expressed in bacterial system assessed as enzyme activity at 10 uM by KINOMEScan assay; design: scale not given: the % may be the effect or the level left; summary of the method: as §1
[22] = molecular target: Ephrin type-A receptor 2 (Homo sapiens) (UniProt P29317); test: Inhibition of human EPHA2 (593 to 891 amino acid residues) assessed as enzyme activity at 10 uM by KINOMEScan assay expressed in bacterial system assessed as enzyme activity at 10 uM by KINOMEScan assay; design: scale not given: the % may be the effect or the level left; summary of the method: as §1
[23] = molecular target: 3-phosphoinositide-dependent protein kinase 1 (Homo sapiens) (UniProt O15530); test: Inhibition of full length human PDPK1 expressed in bacterial system assessed as enzyme activity at 10 uM by KINOMEScan assay; design: scale not given: the % may be the effect or the level left; summary of the method: as §3
[24] = molecular target: Serine/threonine-protein kinase RIO2 (Homo sapiens) (UniProt Q9BVS4); test: Inhibition of human RIOK2 (1 to 313 amino acid residues) assessed as enzyme activity at 10 uM by KINOMEScan assay; design: scale not given: the % may be the effect or the level left; summary of the method: as §1
[25] = molecular target: Activin receptor type-1B (Homo sapiens) (UniProt P36896); test: Inhibition of human ACVR1B (187 to 505 amino acid residues) expressed in bacterial system assessed as enzyme activity at 10 uM by KINOMEScan assay; design: scale not given: the % may be the effect or the level left; summary of the method: as §3
[26] = molecular target: Glycogen synthase kinase-3 beta (Homo sapiens) (UniProt P49841); test: Inhibition of full length human GSK3B assessed as enzyme activity at 10 uM by KINOMEScan assay; design: scale not given: the % may be the effect or the level left; summary of the method: as §3

Chain of Serine/threonine-protein kinase pim-2 (Homo sapiens) (Q9P1W9 whole entry, looked up, the tested form may be a part): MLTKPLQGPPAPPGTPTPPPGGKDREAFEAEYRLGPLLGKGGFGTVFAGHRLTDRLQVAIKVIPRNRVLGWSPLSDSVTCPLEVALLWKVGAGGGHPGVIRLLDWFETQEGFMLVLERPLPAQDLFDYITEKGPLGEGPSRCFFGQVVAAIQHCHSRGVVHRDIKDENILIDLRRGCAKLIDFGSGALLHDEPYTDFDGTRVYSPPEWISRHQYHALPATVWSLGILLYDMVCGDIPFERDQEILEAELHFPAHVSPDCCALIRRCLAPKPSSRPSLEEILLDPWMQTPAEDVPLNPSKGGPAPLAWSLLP
Chain of Serine/threonine-protein kinase PAK 2 (Homo sapiens) (Q13177 whole entry, the tested form may be a part): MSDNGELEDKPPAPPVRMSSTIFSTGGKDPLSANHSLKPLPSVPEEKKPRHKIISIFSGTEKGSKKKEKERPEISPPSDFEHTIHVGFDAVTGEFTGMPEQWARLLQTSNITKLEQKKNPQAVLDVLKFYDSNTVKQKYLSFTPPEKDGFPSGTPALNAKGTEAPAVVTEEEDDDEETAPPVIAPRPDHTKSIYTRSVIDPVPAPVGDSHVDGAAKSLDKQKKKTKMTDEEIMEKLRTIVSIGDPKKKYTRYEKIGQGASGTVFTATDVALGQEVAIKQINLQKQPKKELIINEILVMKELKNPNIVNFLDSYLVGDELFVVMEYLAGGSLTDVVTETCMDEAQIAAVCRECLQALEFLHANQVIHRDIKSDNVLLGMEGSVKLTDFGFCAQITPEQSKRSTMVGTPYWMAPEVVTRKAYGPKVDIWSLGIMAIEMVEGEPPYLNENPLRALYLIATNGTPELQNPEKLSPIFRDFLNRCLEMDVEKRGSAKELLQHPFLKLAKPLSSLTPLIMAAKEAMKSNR
Chain of Bone morphogenetic protein receptor type-2 (Homo sapiens) (Q13873 whole entry, the tested form may be a part): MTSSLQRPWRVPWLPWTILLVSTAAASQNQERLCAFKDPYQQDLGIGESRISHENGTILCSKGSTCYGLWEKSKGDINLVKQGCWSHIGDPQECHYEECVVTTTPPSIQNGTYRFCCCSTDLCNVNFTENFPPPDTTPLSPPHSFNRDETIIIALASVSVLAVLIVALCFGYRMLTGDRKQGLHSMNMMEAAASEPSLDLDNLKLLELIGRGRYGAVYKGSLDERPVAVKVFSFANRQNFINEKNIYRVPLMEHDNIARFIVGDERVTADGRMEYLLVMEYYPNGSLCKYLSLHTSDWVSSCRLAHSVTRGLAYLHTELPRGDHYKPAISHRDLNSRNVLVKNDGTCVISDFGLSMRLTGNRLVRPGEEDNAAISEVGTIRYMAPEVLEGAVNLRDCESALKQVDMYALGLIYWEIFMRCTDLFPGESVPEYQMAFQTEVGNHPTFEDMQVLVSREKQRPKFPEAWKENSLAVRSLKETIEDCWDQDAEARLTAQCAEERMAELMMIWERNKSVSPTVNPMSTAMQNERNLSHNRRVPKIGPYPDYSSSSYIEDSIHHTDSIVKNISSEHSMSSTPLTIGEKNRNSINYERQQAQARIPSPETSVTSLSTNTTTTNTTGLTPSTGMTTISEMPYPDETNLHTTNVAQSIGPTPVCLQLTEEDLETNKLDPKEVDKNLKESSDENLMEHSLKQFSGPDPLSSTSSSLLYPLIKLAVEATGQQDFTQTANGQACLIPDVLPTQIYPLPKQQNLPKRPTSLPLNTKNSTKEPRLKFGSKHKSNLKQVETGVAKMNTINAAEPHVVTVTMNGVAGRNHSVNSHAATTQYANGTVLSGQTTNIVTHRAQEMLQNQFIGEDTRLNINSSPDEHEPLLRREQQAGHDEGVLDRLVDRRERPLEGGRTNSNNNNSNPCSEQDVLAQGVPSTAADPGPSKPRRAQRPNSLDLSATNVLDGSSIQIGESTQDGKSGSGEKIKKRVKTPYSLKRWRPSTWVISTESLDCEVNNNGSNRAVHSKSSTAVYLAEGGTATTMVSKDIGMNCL
Chain of Macrophage colony-stimulating factor 1 receptor (Homo sapiens) (P07333 whole entry, the tested form may be a part): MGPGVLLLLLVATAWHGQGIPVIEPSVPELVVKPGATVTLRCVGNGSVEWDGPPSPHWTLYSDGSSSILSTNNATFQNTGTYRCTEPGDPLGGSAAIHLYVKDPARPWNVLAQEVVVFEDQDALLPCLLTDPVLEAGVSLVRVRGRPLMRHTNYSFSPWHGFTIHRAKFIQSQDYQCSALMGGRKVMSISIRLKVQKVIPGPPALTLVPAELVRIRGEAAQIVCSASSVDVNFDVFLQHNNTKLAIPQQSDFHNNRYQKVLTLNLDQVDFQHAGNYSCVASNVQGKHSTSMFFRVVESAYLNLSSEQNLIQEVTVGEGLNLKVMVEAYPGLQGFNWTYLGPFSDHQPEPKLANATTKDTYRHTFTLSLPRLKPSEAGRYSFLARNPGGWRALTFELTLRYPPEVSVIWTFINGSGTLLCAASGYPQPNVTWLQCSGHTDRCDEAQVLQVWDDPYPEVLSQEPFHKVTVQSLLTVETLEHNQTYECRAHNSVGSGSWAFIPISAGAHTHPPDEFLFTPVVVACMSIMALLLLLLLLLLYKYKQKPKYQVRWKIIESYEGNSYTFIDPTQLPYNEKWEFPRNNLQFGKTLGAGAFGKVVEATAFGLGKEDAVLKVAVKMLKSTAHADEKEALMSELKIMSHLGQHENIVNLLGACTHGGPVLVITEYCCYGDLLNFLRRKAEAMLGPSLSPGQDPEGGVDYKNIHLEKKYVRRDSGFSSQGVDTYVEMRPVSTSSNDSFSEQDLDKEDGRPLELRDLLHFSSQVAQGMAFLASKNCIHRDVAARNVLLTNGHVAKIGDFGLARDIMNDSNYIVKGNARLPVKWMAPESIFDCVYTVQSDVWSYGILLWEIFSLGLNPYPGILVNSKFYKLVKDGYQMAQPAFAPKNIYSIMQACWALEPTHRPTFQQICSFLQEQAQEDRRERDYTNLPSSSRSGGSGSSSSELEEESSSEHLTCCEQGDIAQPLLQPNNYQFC
Chain of Platelet-derived growth factor receptor alpha (Homo sapiens) (P16234 whole entry, the tested form may be a part): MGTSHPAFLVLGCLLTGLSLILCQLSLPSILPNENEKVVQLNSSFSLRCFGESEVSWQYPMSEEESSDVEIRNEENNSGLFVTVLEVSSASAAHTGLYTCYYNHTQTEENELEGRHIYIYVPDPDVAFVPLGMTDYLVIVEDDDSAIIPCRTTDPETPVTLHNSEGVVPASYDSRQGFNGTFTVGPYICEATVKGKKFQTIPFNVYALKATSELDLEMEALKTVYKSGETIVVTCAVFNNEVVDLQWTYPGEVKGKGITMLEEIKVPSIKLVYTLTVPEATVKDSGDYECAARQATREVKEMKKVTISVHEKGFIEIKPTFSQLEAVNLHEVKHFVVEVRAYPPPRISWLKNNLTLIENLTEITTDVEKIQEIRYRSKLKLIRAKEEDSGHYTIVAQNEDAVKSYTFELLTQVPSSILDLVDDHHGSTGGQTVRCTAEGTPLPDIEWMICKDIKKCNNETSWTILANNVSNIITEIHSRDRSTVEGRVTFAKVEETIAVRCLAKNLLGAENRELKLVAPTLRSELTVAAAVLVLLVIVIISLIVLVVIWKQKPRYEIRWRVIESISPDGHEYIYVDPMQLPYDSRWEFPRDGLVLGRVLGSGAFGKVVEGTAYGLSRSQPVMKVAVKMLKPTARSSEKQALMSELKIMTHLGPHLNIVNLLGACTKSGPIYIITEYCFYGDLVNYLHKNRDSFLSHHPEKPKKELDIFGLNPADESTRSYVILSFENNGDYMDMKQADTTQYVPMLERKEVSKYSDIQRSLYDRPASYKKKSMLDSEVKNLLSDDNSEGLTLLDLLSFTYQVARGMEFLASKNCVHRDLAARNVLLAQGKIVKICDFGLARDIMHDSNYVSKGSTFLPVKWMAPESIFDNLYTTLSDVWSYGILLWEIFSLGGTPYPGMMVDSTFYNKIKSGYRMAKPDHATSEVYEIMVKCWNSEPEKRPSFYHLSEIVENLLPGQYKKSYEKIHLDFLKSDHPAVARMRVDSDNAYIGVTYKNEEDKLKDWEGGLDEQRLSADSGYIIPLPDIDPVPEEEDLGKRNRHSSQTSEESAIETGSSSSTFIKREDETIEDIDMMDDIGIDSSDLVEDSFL
Chain of Mast/stem cell growth factor receptor Kit (Homo sapiens), P10721 [D816V] (P10721 whole entry D816V, the tested form may be a part): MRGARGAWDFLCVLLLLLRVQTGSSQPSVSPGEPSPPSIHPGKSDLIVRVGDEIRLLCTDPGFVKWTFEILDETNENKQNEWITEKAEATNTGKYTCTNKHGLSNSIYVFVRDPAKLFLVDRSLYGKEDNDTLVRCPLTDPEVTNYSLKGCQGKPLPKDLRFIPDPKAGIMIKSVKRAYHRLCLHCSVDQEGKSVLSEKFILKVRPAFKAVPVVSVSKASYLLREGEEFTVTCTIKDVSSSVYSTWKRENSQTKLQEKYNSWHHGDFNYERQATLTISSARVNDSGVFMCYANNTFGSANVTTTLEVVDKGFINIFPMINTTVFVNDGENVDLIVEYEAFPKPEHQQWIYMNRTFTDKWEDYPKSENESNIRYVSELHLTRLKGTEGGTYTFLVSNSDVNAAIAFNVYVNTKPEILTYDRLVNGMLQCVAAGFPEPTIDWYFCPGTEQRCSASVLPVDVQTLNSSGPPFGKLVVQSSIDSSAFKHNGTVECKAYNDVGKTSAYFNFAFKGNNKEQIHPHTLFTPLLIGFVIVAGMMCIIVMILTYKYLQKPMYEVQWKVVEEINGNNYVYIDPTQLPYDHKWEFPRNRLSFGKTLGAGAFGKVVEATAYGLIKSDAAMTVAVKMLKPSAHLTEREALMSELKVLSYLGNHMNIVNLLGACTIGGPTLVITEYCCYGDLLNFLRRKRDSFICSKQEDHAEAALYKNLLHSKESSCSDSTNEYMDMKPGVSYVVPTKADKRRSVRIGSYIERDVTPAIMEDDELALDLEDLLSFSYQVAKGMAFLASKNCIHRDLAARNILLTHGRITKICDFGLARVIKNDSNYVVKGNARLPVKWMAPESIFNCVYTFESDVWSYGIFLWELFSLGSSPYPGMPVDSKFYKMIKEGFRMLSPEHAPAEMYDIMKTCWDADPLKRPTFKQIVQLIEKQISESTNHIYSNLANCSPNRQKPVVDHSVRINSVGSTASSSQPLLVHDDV

Question: Which results are given for `O=C1C2=C(C(=O)c3c(O)ccc(O)c31)[C@@H](O)[C@@H](O)[C@@H](O)C2`?
Answer: Activity [1]: 86%; Activity [2]: 67%; Activity [3]: 70%; Activity [4]: 100%; Activity [5]: 60%; Activity [6]: 77%; % of MOE kinase hits [7]: 29%; Activity [8]: 89%; Activity [9]: 92%; Activity [10]: 100%; Activity [11]: 54%; Activity [12]: 100%; Activity [13]: 88%; % of MOE kinase hits [14]: 14%; Activity [15]: 100%; Activity [16]: 99%; Activity [17]: 77%; % of MOE kinase hits [18]: 7%; Activity [19]: 57%; Activity [20]: 96%; Activity [21]: 76%; Activity [22]: 100%; Activity [23]: 87%; Activity [24]: 86%; Activity [25]: 90%; Activity [26]: 85%
